Assay results from paper PMC12377214 (RSC Advances, 2025).
Values joined by “and” are separate entries in the source; they are usually repeats but may differ in a detail not shown here. Identical values can stand only once.

How the values were obtained:
xanthine oxidase (XO) [1] = molecular target: T1, xanthine oxidase (XO) (Homo sapiens, UniProt P47989); test: Xanthine oxidase inhibition assay; assay type: biochemical
CDK6/Cyclin D3 = CDK6/Cyclin D3 (Homo sapiens, UniProt Q00534); test: In vitro CDK6 inhibitory assay; assay type: biochemical
VEGFR-2 = VEGFR-2 (Homo sapiens, UniProt P35968); test: In vitro VEGFR-2 kinase inhibitory assay; assay type: biochemical
[2] = tested on: MDA-MB-231 (breast adenocarcinoma); test: Antiproliferative SRB assay, MDA-MB-231; assay type: cell-based, human; settings: for IC50: Homo sapiens, MDA-MB-231, 72 h, read-out: pIC50 MDA-MB-231 (converted); for Selectivity index (SI) MDA-MB-231: IC50 BALB/3T3 / IC50 MDA-MB-231
A498 (kidney carcinoma) = test: Antiproliferative SRB assay, A-498; assay type: cell-based, human; settings: for IC50: Homo sapiens, A498, 72 h, read-out: pIC50 A-498 (converted); for Selectivity index (SI) A498: IC50 BALB/3T3 / IC50 A498
[3] = tested on: HepG-2 (hepatocellular carcinoma); test: Antiproliferative SRB assay, HepG2; assay type: cell-based, human; settings: for IC50: Homo sapiens, HepG2, 72 h, read-out: pIC50 HepG2 (converted); for Selectivity index (SI) HepG2: IC50 BALB/3T3 / IC50 HepG2
MV4-11 cell line [4] = test: Antiproliferative MTT assay, MV4-11; assay type: cell-based; settings: Homo sapiens, MV4-11, read-out: Anti-proliferative IC50 MV4-11
How it was run: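 MV4-11 cells grown in RPMI 1640 with stable glutamine, 10% FBS, 1.0 mM sodium pyruvate and penicillin/streptomycin at 37 °C, 5% CO2. Seeded at 2000 cells/well, then treated after 24 h with test compound (DMSO stock of 10 mg mL−1 diluted in medium; 0.1–100 μg mL−1) for 72 h. MTT added for 4 h, formazan dissolved in DMF, A570 read. IC50 calculated.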

MV4-11 cell line [5] = test: Cell cycle analysis; assay type: cell-based; settings: for Cell percentage SubG1: control 7.12 ± 0.569; for Cell percentage G2/M: control 20.98 ± 0.614; for Cell percentage S: control 24.54 ± 2.475; for Cell percentage G0/G1: control 45.40 ± 3.051
MV4-11 cell line [6] = settings: MV4-11 cancer cell line; cited from earlier work
xanthine oxidase (XO) [7] = molecular target: T1, xanthine oxidase (XO); test: Kinetics of xanthine oxidase inhibition; assay type: biochemical; settings: for V max: XO alone 2.25 / 2.21; for K m: XO alone Km 40

Sequence of CDK6/Cyclin D3 (Q00534 whole entry): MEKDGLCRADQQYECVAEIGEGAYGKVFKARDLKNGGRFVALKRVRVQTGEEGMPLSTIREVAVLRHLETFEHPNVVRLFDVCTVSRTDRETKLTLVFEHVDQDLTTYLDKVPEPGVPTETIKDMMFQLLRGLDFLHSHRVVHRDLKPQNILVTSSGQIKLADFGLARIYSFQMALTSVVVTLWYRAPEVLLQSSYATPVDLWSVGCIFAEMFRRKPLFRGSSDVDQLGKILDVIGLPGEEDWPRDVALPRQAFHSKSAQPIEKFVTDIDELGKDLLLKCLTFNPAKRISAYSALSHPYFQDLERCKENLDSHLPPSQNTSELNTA
Sequence of CDK6/Cyclin D3 (P30281 whole entry partner): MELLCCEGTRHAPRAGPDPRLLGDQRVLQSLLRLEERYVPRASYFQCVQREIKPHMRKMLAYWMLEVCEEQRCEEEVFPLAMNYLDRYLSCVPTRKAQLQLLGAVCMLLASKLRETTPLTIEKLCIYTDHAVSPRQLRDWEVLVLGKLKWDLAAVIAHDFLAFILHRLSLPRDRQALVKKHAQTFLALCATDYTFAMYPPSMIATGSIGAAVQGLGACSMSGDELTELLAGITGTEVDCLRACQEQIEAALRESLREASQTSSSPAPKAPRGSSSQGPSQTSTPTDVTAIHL
Sequence of VEGFR-2 (P35968 20-1356): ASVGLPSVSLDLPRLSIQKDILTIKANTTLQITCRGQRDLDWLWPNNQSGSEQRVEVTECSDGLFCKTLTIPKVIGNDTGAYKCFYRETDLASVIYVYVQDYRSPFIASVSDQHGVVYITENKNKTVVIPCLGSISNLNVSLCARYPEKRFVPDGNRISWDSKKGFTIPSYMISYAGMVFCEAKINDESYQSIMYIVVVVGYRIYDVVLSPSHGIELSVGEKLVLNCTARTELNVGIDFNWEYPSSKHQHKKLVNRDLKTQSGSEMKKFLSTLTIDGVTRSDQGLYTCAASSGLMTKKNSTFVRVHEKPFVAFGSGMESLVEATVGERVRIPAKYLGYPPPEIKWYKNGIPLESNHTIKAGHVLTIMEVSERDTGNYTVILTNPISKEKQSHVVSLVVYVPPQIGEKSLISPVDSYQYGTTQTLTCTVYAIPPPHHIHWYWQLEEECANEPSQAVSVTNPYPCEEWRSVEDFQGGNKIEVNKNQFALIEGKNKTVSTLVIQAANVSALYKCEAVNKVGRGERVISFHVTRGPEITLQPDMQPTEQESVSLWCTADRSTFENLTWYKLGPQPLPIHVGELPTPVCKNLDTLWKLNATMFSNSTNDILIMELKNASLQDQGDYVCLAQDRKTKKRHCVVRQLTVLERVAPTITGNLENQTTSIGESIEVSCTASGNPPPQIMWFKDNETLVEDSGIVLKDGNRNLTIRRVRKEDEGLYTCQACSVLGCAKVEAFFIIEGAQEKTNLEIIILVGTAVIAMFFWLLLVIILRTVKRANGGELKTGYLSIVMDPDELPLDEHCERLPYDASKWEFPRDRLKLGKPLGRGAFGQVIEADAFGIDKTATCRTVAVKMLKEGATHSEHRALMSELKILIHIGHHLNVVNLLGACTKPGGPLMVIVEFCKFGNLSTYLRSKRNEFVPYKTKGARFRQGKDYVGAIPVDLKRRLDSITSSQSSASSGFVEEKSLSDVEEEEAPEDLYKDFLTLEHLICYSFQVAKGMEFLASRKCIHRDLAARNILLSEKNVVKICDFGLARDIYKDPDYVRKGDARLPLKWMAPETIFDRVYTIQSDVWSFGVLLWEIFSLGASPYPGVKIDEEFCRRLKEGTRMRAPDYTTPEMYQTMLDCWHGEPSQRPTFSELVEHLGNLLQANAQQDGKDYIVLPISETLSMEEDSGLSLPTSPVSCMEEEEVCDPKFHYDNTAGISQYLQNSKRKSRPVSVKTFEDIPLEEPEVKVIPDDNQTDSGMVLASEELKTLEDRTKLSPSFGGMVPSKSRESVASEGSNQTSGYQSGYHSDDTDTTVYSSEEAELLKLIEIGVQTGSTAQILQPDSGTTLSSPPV
T1 sequence (P47989 whole entry, species assumed): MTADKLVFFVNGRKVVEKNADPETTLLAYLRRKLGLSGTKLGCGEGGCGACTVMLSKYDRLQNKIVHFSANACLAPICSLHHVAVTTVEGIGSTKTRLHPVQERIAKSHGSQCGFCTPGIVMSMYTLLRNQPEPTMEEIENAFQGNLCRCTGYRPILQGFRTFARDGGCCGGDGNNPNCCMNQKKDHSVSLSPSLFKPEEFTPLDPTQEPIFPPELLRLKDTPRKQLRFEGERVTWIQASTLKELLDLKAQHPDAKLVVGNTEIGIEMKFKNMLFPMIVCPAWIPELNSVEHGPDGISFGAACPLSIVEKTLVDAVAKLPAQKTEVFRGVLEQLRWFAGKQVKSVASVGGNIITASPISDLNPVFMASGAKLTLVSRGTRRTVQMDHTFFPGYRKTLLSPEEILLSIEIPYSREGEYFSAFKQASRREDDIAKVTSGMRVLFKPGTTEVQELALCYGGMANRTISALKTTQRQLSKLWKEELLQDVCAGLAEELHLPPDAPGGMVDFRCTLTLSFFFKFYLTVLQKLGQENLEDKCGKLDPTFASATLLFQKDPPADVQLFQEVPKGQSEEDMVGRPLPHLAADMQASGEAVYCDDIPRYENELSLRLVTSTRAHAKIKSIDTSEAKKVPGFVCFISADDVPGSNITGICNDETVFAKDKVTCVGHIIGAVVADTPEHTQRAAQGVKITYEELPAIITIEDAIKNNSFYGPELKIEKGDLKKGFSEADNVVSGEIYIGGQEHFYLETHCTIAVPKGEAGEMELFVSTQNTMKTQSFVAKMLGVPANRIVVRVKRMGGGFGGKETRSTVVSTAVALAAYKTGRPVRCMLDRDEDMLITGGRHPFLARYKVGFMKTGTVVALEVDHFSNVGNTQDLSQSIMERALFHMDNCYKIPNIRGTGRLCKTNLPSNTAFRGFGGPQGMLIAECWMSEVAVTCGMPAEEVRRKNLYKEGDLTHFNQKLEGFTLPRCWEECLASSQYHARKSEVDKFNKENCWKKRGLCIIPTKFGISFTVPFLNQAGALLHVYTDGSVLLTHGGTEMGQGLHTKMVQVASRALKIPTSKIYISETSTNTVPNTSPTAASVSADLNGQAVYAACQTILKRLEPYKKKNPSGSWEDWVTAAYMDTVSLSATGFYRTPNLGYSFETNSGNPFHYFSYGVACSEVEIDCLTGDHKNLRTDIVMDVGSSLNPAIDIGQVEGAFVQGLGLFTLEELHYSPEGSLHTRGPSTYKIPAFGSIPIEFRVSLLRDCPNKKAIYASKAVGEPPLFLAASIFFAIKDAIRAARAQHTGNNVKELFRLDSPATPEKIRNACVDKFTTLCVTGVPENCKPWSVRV

Structure (SMILES): O=C1C(=O)N(CCn2ncc3c(=O)[nH]cnc32)c2ccccc21 [6a, 1-[2-(1,5-Dihydro-4-oxopyrazolo[3,4-d]pyrimidin-1-yl)ethyl] indole-2,3-dione]
- IC50 (xanthine oxidase (XO) [1]): 43.7 ± 5.51 µM
- IC50 (CDK6/Cyclin D3): 0.603 µM
- IC50 (VEGFR-2): 0.309 µM
- IC50 [2]: 91.2 µM
- IC50 (A498 (kidney carcinoma)): 58.9 µM
- IC50 [3]: 151 µM

Structure (SMILES): COc1ccc2c(c1)C(=O)C(=O)N2CCn1cnc2c(N)ncnc21 [7c, 1-[2-(6-Amino-9H-purin-9-yl)ethyl]-2,3-dihydro-5-methoxy-1H-indole-2,3-dione]
- IC50 [2]: 135 µM
- IC50 (A498 (kidney carcinoma)): 182 µM
- IC50 [3]: 77.6 µM

Structure (SMILES): Nc1ncnc2c1ncn2CCN1C(=O)C(=O)c2cc(Cl)ccc21 [7b, 1-[2-(6-Amino-9H-purin-9-yl)ethyl]-5-chloro-2,3-dihydro-1H-indole-2,3-dione]
- IC50 (xanthine oxidase (XO) [1]): 66.1 µM
- IC50 (MV4-11 cell line [4]): 11.8 µM
- IC50 (CDK6/Cyclin D3): 1.51 µM
- IC50 (VEGFR-2): 0.513 µM
- Increase in S phase relative to control (MV4-11 cell line [5]; MV4-11, 10 μg mL^−1, p < 0.05): 1.49 fold
- Cell percentage SubG1 (MV4-11 cell line [5]; MV4-11, 10 μg mL^−1): 6.15 ± 2.74% and 6.15 ± 2.739%
- Cell percentage G2/M (MV4-11 cell line [5]; MV4-11, 10 μg mL^−1): 13.32 ± 2.763%
- Cell percentage S (MV4-11 cell line [5]; MV4-11, 10 μg mL^−1): 36.66 ± 4.326%
- Cell percentage G0/G1 (MV4-11 cell line [5]; MV4-11, 10 μg mL^−1): 44.36 ± 4.193%
- IC50 [2]: 19.5 µM
- Selectivity index (SI) MDA-MB-231 [2]: 3.64
- IC50 (A498 (kidney carcinoma)): 52.5 µM
- Selectivity index (SI) A498 (A498 (kidney carcinoma)): 1.37
- IC50 [3]: 6.03 µM
- Selectivity index (SI) HepG2 [3]: 11.89

Structure (SMILES): COc1ccc2c(c1)C(=O)C(=O)N2CCn1ncc2c(=O)[nH]cnc21 [6c, 1-[2-(1,5-Dihydro-4-oxopyrazolo[3,4-d]pyrimidin-1-yl)ethyl]5-methoxyindole-2,3-dione]
- IC50 [2]: 47.9 µM
- IC50 (A498 (kidney carcinoma)): 30.2 µM
- IC50 [3]: 93.3 µM

Structure (SMILES): O=C1C(=O)N(CCn2ncc3c(=O)[nH]cnc32)c2ccc(F)cc21 [6d, 5-Fluoro-1-[(2-(1,5-dihydro-4-oxopyrazolo[3,4-d]pyrimidin-1-yl)ethyl)]indole-2,3-dione]
- IC50 [2]: 47.9 µM
- IC50 (A498 (kidney carcinoma)): 38.9 µM
- IC50 [3]: 61.7 µM

Structure (SMILES): NC(=S)N/N=C1\C(=O)N(CCn2cnc3c(N)ncnc32)c2ccc(F)cc21 [9d, (2Z)-2-{5-Fluoro-2-oxo-1-[2-(6-aminopurine-9-yl)ethyl]-1,2-dihydro-3H-indol-3-ylidene}hydrazine-1-carbothioamide]
- IC50 [3]: 56.2 µM

Structure (SMILES): Nc1ncnc2c1ncn2CCN1C(=O)C(=O)c2ccccc21 [7a, 1-[2-(6-Amino-9H-purin-9-yl)ethyl]-2,3-dihydro-1H-indole-2,3-dione]
- IC50 [2]: 209 µM

Structure (SMILES): CC(=O)c1c(C)c2cnc(Nc3ccc(N4CCNCC4)cn3)nc2n(C2CCCC2)c1=O [Palbociclib]
- Cell cycle arrest phase (MV4-11 cell line [6]): cell cycle arrest at the G1 phase

Structure (SMILES): O=C1C(=O)N(CCn2ncc3c(=O)[nH]cnc32)c2ccc(Cl)cc21 [6b, 5-Chloro-1-[2-(1,5-dihydro-4-oxopyrazolo[3,4-d]pyrimidin-1-yl)ethyl]indole-2,3-dione]
- IC50 (MV4-11 cell line [4]): 5.85 µM
- Cell percentage SubG1 (MV4-11 cell line [5]; MV4-11, 1 μg mL^−1): 3.48 ± 1.178%
- Cell percentage G2/M (MV4-11 cell line [5]; MV4-11, 1 μg mL^−1): 17.67 ± 1.285%
- Cell percentage S (MV4-11 cell line [5]; MV4-11, 1 μg mL^−1): 27.15 ± 3.651%
- Cell percentage G0/G1 (MV4-11 cell line [5]; MV4-11, 1 μg mL^−1): 50.37 ± 4.619%
- IC50 [2]: 13.2 µM
- Selectivity index (SI) MDA-MB-231 [2]: 2.49
- IC50 (A498 (kidney carcinoma)): 16.2 µM
- Selectivity index (SI) A498 (A498 (kidney carcinoma)): 2.03
- IC50 [3]: 15.1 µM
- Selectivity index (SI) HepG2 [3]: 2.15

Structure (SMILES): NC(=S)N/N=C1\C(=O)N(CCn2ncc3c(=O)[nH]cnc32)c2ccc(Cl)cc21 [8b, (2Z)-2-{5-Chloro-2-oxo-1-[2-(4-oxo-1,5-dihydropyrazolo[3,4-d]pyrimidin-1-yl)ethyl]-1,2-dihydro-3H-indol-3-ylidene}hydrazine-1-carbothioamide]
- IC50 (xanthine oxidase (XO) [1]): 21.9 µM
- IC50 (CDK6/Cyclin D3): 0.0676 µM
- IC50 (VEGFR-2): 0.0708 µM
- IC50 [2]: 53.7 µM
- Selectivity index (SI) MDA-MB-231 [2]: 0.63
- IC50 (A498 (kidney carcinoma)): 14.1 µM
- Selectivity index (SI) A498 (A498 (kidney carcinoma)): 2.45
- IC50 [3]: 13.2 µM
- Selectivity index (SI) HepG2 [3]: 2.60

Structure (SMILES): NC(=S)N/N=C1\C(=O)N(CCn2ncc3c(=O)[nH]cnc32)c2ccc(F)cc21 [8d, (2Z)-2-{5-Fluoro-2-oxo-1-[2-(4-oxo-1,5-dihydropyrazolo[3,4-d]pyrimidin-1-yl)ethyl]-1,2-dihydro-3H-indol-3-ylidene}hydrazine-1-carbothioamide]
- IC50 (A498 (kidney carcinoma)): 105 µM
- IC50 [3]: 25.1 µM

Structure (SMILES): CNC(=O)c1cc(Oc2ccc(NC(=O)Nc3ccc(Cl)c(C(F)(F)F)c3)cc2)ccn1 [Sorafenib, reference compound]
- IC50 [2]: 81.3 µM
- IC50 (A498 (kidney carcinoma)): 63.1 µM
- IC50 [3]: 44.7 µM

Structure (SMILES): Oc1ncnc2[nH]ncc12 [Allopurinol]
- Type of XO inhibition (xanthine oxidase (XO) [7]; Lineweaver–Burk plot): mixed
- V max (xanthine oxidase (XO) [7]; inhibitor 0.1 μM): 1.51
- K m (xanthine oxidase (XO) [7]; inhibitor 0.1 μM): 50
- V max (xanthine oxidase (XO) [7]; inhibitor 1 μM): 1.33
- K m (xanthine oxidase (XO) [7]; inhibitor 1 μM): 64
- V max (xanthine oxidase (XO) [7]; inhibitor 10 μM): 0.55
- K m (xanthine oxidase (XO) [7]; inhibitor 10 μM): 51

Structure (SMILES): Nc1ncnc2c1ncn2CCN1C(=O)C(=O)c2cc(F)ccc21 [7d, 1-[2-(6-Amino-9H-purin-9-yl)ethyl]-2,3-dihydro-5-fluoro-1H-indole-2,3-dione]
- IC50 [2]: 83.2 µM
- IC50 (A498 (kidney carcinoma)): 166 µM
- IC50 [3]: 17.4 µM
